{"source": "ChEMBL document CHEMBL1144450", "about": "(J Med Chem, 2005)", "key": {"[1]": {"experiment": "Percentage of nitric oxide released by the compound when incubated in phosphate buffer solution at pH 7.4, 37 degree C for 1.5 h", "format": "functional", "how_it_was_run": "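The compound was incubated in PBS at pH 7.4 and 37 °C for 1.5 h. Nitric oxide was quantified as nitrite by the Griess reaction. Release is expressed as percent of a theoretical maximum of 2 mol NO per mol compound, SEM, n = 3.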"}, "Rattus norvegicus": {"tested_on": "Rattus norvegicus", "experiment": "In vivo antiinflammatory activity after 3 hr of oral administration was determined using rat carrageenan induced paw edema model", "format": "functional", "conditions": "read-out: ID50 (the source's name)", "how_it_was_run": "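Carrageenan-induced foot paw edema in rats, with the test compound and reference drugs given orally. Activity is expressed as ID50 in mg/kg.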"}, "[2]": {"molecular_target": "T1, Prostaglandin G/H synthase 1 (Ovis aries, UniProt P05979)", "T1 sequence (P05979 whole entry)": "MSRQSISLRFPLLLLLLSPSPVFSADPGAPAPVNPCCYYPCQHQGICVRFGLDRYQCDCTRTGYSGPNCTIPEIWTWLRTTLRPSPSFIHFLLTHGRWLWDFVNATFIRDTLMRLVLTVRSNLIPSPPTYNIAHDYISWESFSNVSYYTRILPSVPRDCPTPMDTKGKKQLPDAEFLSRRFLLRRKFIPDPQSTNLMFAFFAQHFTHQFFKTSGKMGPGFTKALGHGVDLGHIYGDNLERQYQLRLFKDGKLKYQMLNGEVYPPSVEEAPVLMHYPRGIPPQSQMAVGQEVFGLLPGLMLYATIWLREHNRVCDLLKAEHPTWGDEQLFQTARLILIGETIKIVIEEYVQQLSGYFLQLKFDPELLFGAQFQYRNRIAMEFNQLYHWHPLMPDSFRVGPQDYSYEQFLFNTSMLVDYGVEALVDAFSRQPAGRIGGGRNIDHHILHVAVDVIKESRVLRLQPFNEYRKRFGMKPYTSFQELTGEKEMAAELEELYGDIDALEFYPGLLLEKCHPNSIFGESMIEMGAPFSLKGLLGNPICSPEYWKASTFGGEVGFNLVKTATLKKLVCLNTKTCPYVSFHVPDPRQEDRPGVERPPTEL", "experiment": "In vitro inhibitory concentration against COX-1 enzyme"}, "[3]": {"experiment": "Percentage of nitric oxide released upon incubation in the presence of pig liver esterase in phosphate buffer solution at pH 7.4, 37 degree C for 1.5 h", "format": "functional", "how_it_was_run": "(§1)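 Pig liver esterase was added at 2 equiv (1 mol compound : 2 mol esterase) in PBS at pH 7.4, 37 °C, 1.5 h. Nitrite from NO was measured by the Griess reaction. Release is given as percent of a theoretical 2 mol NO per mol compound, SEM, n = 3.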"}, "[4]": {"experiment": "Percentage of nitric oxide released upon incubation in the presence of guinea pig serum in PBS pH 7.4, 37 degree C for 1.5 h", "format": "functional", "design": "concentration or dose not given beside the values", "how_it_was_run": "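Test compound (2.0 × 10-4 mmol) was incubated with 260 µL guinea pig serum in PBS at pH 7.4, 37 °C, for 1.5 h. Nitrite was determined by the Griess reaction. Release is given as percent of a theoretical maximum of 2 mol NO per mol compound, SEM, n = 3.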"}, "[5]": {"experiment": "Percentage of nitric oxide released by the compound when incubated in the presence of pig liver esterase in phosphate buffer solution at pH 7.4, 37 degree C for 1.5 h", "format": "functional", "how_it_was_run": "as §1"}}, "data": [{"smiles": "[O-]/[N+](=N\\O)N1CCCC1", "values": [{"measurement": "Activity", "setting": "[1]", "result": 94, "unit": "%"}]}, {"smiles": "COc1ccc2c(c1)c(CC(=O)O)c(C)n2C(=O)c1ccc(Cl)cc1", "note": "[INDOMETHACIN]", "values": [{"measurement": "ED50", "setting": "Rattus norvegicus", "result": 4.2, "unit": "mg/kg"}]}, {"smiles": "CC(C)Cc1ccc(C(C)C(=O)O)cc1", "note": "(centres undefined) [IBUPROFEN]", "values": [{"measurement": "ED50", "setting": "Rattus norvegicus", "result": 67.4, "unit": "mg/kg"}]}, {"smiles": "CC(=O)Oc1ccccc1C(=O)OCO/N=[N+](\\[O-])N(C)C", "values": [{"measurement": "IC50", "setting": "[2]", "result": "> 100", "unit": "µM"}, {"measurement": "ED50", "setting": "Rattus norvegicus", "result": 151, "unit": "mg/kg"}, {"measurement": "Activity", "setting": "[3]", "result": 19.1, "unit": "%"}, {"measurement": "Activity", "setting": "[4]", "result": 81.6, "unit": "%"}, {"measurement": "Activity", "setting": "[1]", "result": 15.4, "unit": "%"}]}, {"smiles": "COc1ccc2c(c1)c(CC(=O)OCO/N=[N+](\\[O-])N(C)C)c(C)n2C(=O)c1ccc(Cl)cc1", "values": [{"measurement": "IC50", "setting": "[2]", "result": "> 100", "unit": "µM"}, {"measurement": "ED50", "setting": "Rattus norvegicus", "result": 5.9, "unit": "mg/kg"}, {"measurement": "Activity", "setting": "[3]", "result": 16.9, "unit": "%"}, {"measurement": "Activity", "setting": "[4]", "result": 86.3, "unit": "%"}, {"measurement": "Activity", "setting": "[1]", "result": 14.3, "unit": "%"}]}, {"smiles": "COc1ccc2c(c1)c(CC(=O)OCO/N=[N+](\\[O-])N1CCCC1)c(C)n2C(=O)c1ccc(Cl)cc1", "values": [{"measurement": "IC50", "setting": "[2]", "result": "> 100", "unit": "µM"}, {"measurement": "ED50", "setting": "Rattus norvegicus", "result": 10.7, "unit": "mg/kg"}, {"measurement": "Activity", "setting": "[3]", "result": 16.3, "unit": "%"}, {"measurement": "Activity", "setting": "[4]", "result": 89.1, "unit": "%"}, {"measurement": "Activity", "setting": "[1]", "result": 15.1, "unit": "%"}]}, {"smiles": "CC(=O)Oc1ccccc1C(=O)OCO/N=[N+](\\[O-])N1CCCC1", "values": [{"measurement": "IC50", "setting": "[2]", "result": "> 100", "unit": "µM"}, {"measurement": "ED50", "setting": "Rattus norvegicus", "result": 182, "unit": "mg/kg"}, {"measurement": "Activity", "setting": "[4]", "result": 88.9, "unit": "%"}, {"measurement": "Activity", "setting": "[5]", "result": 18.5, "unit": "%"}, {"measurement": "Activity", "setting": "[1]", "result": 14.8, "unit": "%"}]}, {"smiles": "CN(C)/[N+]([O-])=N/O", "values": [{"measurement": "Activity", "setting": "[1]", "result": 95.2, "unit": "%"}]}, {"smiles": "CC(C)Cc1ccc(C(C)C(=O)OCO/N=[N+](\\[O-])N2CCCC2)cc1", "note": "(centres undefined)", "values": [{"measurement": "IC50", "setting": "[2]", "result": "> 100", "unit": "µM"}, {"measurement": "ED50", "setting": "Rattus norvegicus", "result": 66.8, "unit": "mg/kg"}, {"measurement": "Activity", "setting": "[3]", "result": 16.3, "unit": "%"}, {"measurement": "Activity", "setting": "[4]", "result": 89.2, "unit": "%"}, {"measurement": "Activity", "setting": "[1]", "result": 14.9, "unit": "%"}]}, {"smiles": "CC(C)Cc1ccc(C(C)C(=O)OCO/N=[N+](\\[O-])N(C)C)cc1", "note": "(centres undefined)", "values": [{"measurement": "IC50", "setting": "[2]", "result": "> 100", "unit": "µM"}, {"measurement": "ED50", "setting": "Rattus norvegicus", "result": 62.3, "unit": "mg/kg"}, {"measurement": "Activity", "setting": "[3]", "result": 17.3, "unit": "%"}, {"measurement": "Activity", "setting": "[4]", "result": 93.6, "unit": "%"}, {"measurement": "Activity", "setting": "[1]", "result": 16.1, "unit": "%"}]}]}
